Data on 8 molecules can be found in paper PMC3312318 (Biochemistry, 2012).

One experiment relates to PICK1 PDZ domain. To be noted: in words, ref [39], cited from earlier work.
Experiment [1] deals with PKCα. As to the kind of experiment: In vitro phosphorylation by PKCα. It is filed as biochemical. To be noted: in words. A digest of the protocol: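 About 3 μg of purified untagged PICK1 variant was mixed with reaction buffer (Tris pH 7.5, MgCl2, CaCl2), PKC lipid activator, 10 ng PKCα and 2 μCi [γ-32P]ATP, then incubated 30 min at 30 °C. Reactions were stopped on ice with SDS loading buffer and run on SDS-PAGE. 32P and Coomassie bands were quantified, and the phosphorylation/protein density ratio was expressed relative to WT (100%). Mean ± SE, 3–5 experiments.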

Experiment [2] deals with PKCα. As to the kind of experiment: In vitro phosphorylation by PKCα after preincubation with lipid vesicles. It is filed as biochemical. To be noted: with vs without vesicles. A digest of the protocol: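 Purified untagged PICK1 (~3 μg) was preincubated 30 min on ice with 3 μg Folch fraction type I vesicles extruded to 100 nm, or without vesicles. It was then phosphorylated with 10 ng PKCα, PKC lipid activator, Mg2+/Ca2+ Tris reaction buffer (pH 7.5) and 2 μCi [γ-32P]ATP for 30 min at 30 °C. Read-out was 32P band density over Coomassie protein density.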

In experiment [3] the target is T1, PICK1 WT (protein interacting with C-kinase 1), rat (rat, UniProt Q9EP80 1-416). As to the kind of experiment: fluorescence polarisation.
T1 sequence (Q9EP80 whole entry): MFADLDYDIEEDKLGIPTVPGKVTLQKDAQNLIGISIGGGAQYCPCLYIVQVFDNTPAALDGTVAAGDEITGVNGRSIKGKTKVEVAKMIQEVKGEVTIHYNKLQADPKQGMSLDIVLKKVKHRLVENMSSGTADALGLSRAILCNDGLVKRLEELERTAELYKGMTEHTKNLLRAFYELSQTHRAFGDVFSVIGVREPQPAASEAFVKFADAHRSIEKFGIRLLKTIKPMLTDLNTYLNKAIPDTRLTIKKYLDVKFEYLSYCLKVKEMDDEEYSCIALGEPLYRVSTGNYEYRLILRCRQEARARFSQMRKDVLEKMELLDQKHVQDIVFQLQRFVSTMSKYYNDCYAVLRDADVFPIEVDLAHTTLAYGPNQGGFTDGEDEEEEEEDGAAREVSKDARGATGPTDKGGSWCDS
The target of experiment [4] is T2, PICK1 S77A, rat (rat, UniProt Q9EP80 1-416, S77A). As to the kind of experiment: fluorescence polarisation.
T2 sequence (Q9EP80 whole entry S77A): as the sequence (Q9EP80 whole entry) above, with S77A counted along it
Experiment [5] deals with T3, PICK1 S77D, rat (phosphomimic) (rat, UniProt Q9EP80 1-416, S77D). As to the kind of experiment: fluorescence polarisation. (In general: In fluorescence polarisation assays a small probe gives low polarisation when free and higher when bound to something large.)
T3 sequence (Q9EP80 whole entry S77D): as the sequence (Q9EP80 whole entry) above, with S77D counted along it
Experiment [6] has as its target T1, PICK1 WT (protein interacting with …). The experiment in a line: fluorescence polarisation. The source holds these as a separate data set.
Experiment [7] deals with T2, PICK1 S77A, rat. The experiment in a line: fluorescence polarisation. The source holds these as a separate data set.
Experiment [8] addresses T3, PICK1 S77D, rat (phosphomimic). The experiment in a line: fluorescence polarisation. This is another data set of the same source.

Ends that are not written are not given here. Oregon Green 488 = Oregon Green 488 fluorophore

As for EVRQFTLRHWLKD [DAT C13 V to D], in the experiment with PICK1 PDZ domain (last residue changed to aspartate), the “interaction with the PICK1 PDZ domain” value is “disrupts the interaction with the PICK1 PDZ domain”.

Take “OrG DAT C13: DAT C13 with an additional N-terminal cysteine residue coupled to the fluorophore Oregon Green 488 (C(Oregon Green 488)EVRQFTLRHWLKV)”: the “affinity for the PICK1 PDZ domain” value with PICK1 PDZ domain is recorded as “highest affinity reported for the PICK1 PDZ domain”.

Take “PICK1 A87L: PICK1 mutant (A87L) that cannot accommodate a peptide in the PDZ binding pocket”: the “PKCα phosphorylation compared with PICK1 WT” value in the experiment on PKCα [1] (n=3-5) is recorded as “phosphorylated to the same level as WT”.

Take “PICK1 WT: purified rat PICK1, cleaved from GST with thrombin”: the “PKCα in vitro phosphorylation” value in the experiment on PKCα [1] (SDS-PAGE, 32P autoradiography, n=3) is given as “PICK1 is a substrate for PKCα”. For the same molecule, the “fold increase in phosphorylation on addition of lipid vesicles” value with PKCα [2] is on record as “approximately 10 fold”.

For orientation: Ki means a measure of affinity in units of concentration, obtained from inhibition or displacement. Take NPQFVHPILQSAV [PKCα C13 (13 C-terminal residues of human protein kinase Cα)]: the Ki in [3] was determined as 49 µM; with PICK1 S77A, rat [4], 28 µM; in experiment [5] it was 29 µM.

Consider EVRQFTLRHWLKV [DAT C13 (13 C-terminal residues of the human dopamine transporter)], for which the Ki was 1.05 µM in [3]; 1.5 µM with PICK1 S77A, rat [4]; 1.1 µM in [5].

Consider EGYNVYGIESVKI [GluA2 C13 (13 C-terminal residues of human GluA2)], for which the Ki in experiment [3] came to 7.6 µM; with PICK1 S77A, rat [4] it was 9.8 µM; in experiment [5] it was 8.8 µM.

Regarding C(Oregon Green 488)EVRQFTLRHWLKV [OrG DAT C13 (DAT C13 with an additional N-terminal cysteine coupled to Oregon Green 488)], the binding result in [6] is recorded as “binds”; with PICK1 S77A, rat [7], “binds”; in [8], “binds”.
